Screens as filed in PubChem BioAssay.
HUVEC inhibit: blocks proliferation of human endothelial cells; HUVEC proliferation, CellTiter-Glo luminescence, 72 h; hits give low values; viability, % at 10 µM (by protocol); 1.1% of 86,000 active; AID 648;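 active = viability at or below 30%; inactive = viability above 30%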;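 note: 100% = median luminescence of DMSO-only cell control wells on each plate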
E coli WT exp: E. coli BW25113 growth inhibition, expanded screen | OD600 absorbance | growth inhibition, % at 100 µM | 0.15% of 98,000 active;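 active = growth inhibition above about 50% at one test dose, limit read from the data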;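 note: growth measured after 20 h incubation at 37 °C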
Fibroblast inh: blocks proliferation of human lung fibroblasts; viability, % at 10 µM; LL 47 human lung fibroblast viability, ATP luminescence; hits give low values; 1.1% of 85,000 active;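 active = viability at or below 50% in the single dose screen; inactive = viability above 50%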;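 note: compound exposure lasted 72 h before the ATP readout; 100% = median luminescence of untreated cell-only wells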
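Assay system: human lung fibroblast line LL 47, low passage. Input: 1,150 fibroblasts seeded per well. Times: overnight cell rest, 72 h compound treatment at 37 °C. Evaluation: % viability of median cell-only signal. Technique: luminescent ATP detection, CellTiter-Glo. Control set: cell-only wells, no compound.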
tolC growth inh: blocks growth of E. coli BW25113 tolC mutant. OD615. growth inhibition, % at 10 µM (by protocol). 2.2% of 65,000 active;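 active = growth inhibition at or above a cutoff equal to the mean over every tested compound plus 3 SD, cut at about 60% in these data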;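 note: growth measured after 20 h incubation at 37 °C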
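signal = optical density read at 615 nm | test system = E. coli ΔtolC::kan strain BW25113 | timing = 20 h compound exposure of bacteria at 37 °C | buffer or medium = LB medium plus 50 µg/mL kanamycin | compound dosing = 10 µM final, single dose | evaluation = % inhibition of E. coli growth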
H69AR inhibit: growth inhibitors of human H69AR lung tumor cells. viability, % at 10 µM. 6% of 85,000 active. H69AR lung tumor viability, ATP luminescence, 72 h; hits give low values;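 active = viability at or below 40%; inactive = viability above 40%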;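 note: multidrug resistant small cell line overexpressing MRP-1 efflux transporter; 100% = mean luminescence of untreated control wells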
Jurkat viability: cytotoxicity toward Jurkat cells. Jurkat E6.1 viability, ATP luminescence, 48 h. inhibition, % at 4 µM. 1.2% of 56,000 active;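 active = inhibition above the mean inhibition of all tested compounds plus 3 SD, cut at about 28% in these data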
* hit, by the source's call; . = no result shown. In the library only some 6.4% were active in any assay of this set; here they are far more common.

SMILES | HUVEC inhibit | E coli WT exp | Fibroblast inh | tolC growth inh | H69AR inhibit | Jurkat viability
CCCCn1c(N)c(C(=O)NCCN2CCOCC2)c2nc3ccccc3nc21 | 65 | 10 | 93 | 12 | 57 | -1
Nc1c(C(=O)NCCc2ccccc2)c2nc3ccccc3nc2n1CCN1CCOCC1 | 55 | -23 | 92 | 90* | 1.6* | 6
Cn1ncnc2c(=O)n(C)c(=O)nc1-2 | . | . | . | 25 | . | 88*
Cc1nc2cc(C(=O)N3CCC4(CC3)OCCO4)ccc2n1-c1ccc(Br)cc1 | 96 | -1 | 89 | 22 | 56 | -7
O=C1NC(=O)N(C2CCCCC2)C(=O)C1C1c2ccccc2C(=O)N1Cc1ccccc1 (centres undefined) | 92 | -6 | 97 | 7 | . | 4
O=C(NC1CC1)C1CSC(c2cccnc2)=N1 (centres undefined) | 97 | 10 | 96 | -10 | 97 | .
O=c1c2ccccc2nc(-c2ccco2)n1-c1nccs1 | 88 | 2 | 105 | -7 | 93 | 2
Cc1ccc(-n2c(-c3cccs3)nc3ccccc3c2=O)cc1 | . | 5 | . | . | . | .
Fc1ccc(CCNCc2ccc(Cl)c(Cl)c2)cc1 | . | 67* | . | . | . | .
COc1ccc(-n2c(C)nc3cc(C(=O)N4CCC5(CC4)OCCO5)ccc32)cc1 | 80 | 0 | 92 | -7 | 29* | 7
Cc1ccc(CN2C(=O)NC(=O)C3(Cc4c(nc5ccccn5c4=O)N4CCCCCC43)C2=O)cc1 (centres undefined) | 88 | -8 | 100 | 74* | 39* | 5
O=C1NC(=O)C2(Cc3ccccc3N3CCCC32)C(=O)N1c1cccc(Cl)c1 (centres undefined) | 86 | -21 | 92 | 0 | 98 | -5
O=C(CSC1c2ccccc2-c2ccccc21)N/N=C/c1ccccc1O | 27* | -3 | 41* | . | 18* | .
CCCCn1c(O)c(C=NC2CC3CCC2(C)C3(C)C)c(=O)[nH]c1=O (centres undefined) | 98 | -2 | 96 | 31 | 15* | 5
CCOc1ccc(Br)c(C2(O)CC(C)N(C)CC2C)c1 (centres undefined) | . | 4 | . | -18 | . | -5
CC1(C)CC(=O)C(C=NCCN2CCN(C(=O)Cc3ccc(Cl)cc3)CC2)=C(O)C1 | 94 | 4 | 105 | -8 | . | -5
N=C(N)c1c(O)n(C2CCCCC2)c(=O)n(C2CCCCC2)c1=O | 2.5* | -4 | 31* | 99* | 1.1* | -6
COc1ccc(CCNC(=O)c2c(N)n(CCN3CCOCC3)c3nc4ccccc4nc23)cc1 | 54 | -9 | 79 | 50 | 22* | 3
CC12CCC(=O)C=C1CCC1C2CCC2(C)C(O)CCC12 (centres undefined) | 29* | 1 | 98 | 25 | 97 | 20
O=[N+]([O-])c1ccccc1CNCCc1ccc(F)cc1 | . | 10 | . | . | . | .
